Assay results taken from ChEMBL document CHEMBL3351723, “New derivatives of lupane triterpenoids disturb breast cancer mitochondria and induce cell death” (Bioorg Med Chem, 2014).
Active and inactive are the calls of the source. The rule behind the calls is not given here.

How the values were obtained:
Liver microsome [1] = assay: Effect on mitochondrial transmembrane potential in Wistar Han rat liver mitochondria energized with succinate assessed as mitochondrial transmembrane electropotential at 0.06 ug/mg of protein (reference value: 216.0 +/- 7.4 mV); assay type: functional
Liver microsome [2] = assay: Effect on mitochondrial transmembrane potential in Wistar Han rat liver mitochondria energized with succinate assessed as ADP depolarization at 0.133 ug/mg of protein (reference value: 34.7 +/- 1.4 mV); assay type: functional
Hs-578T = assay: Cytotoxicity against human Hs578T cells assessed as decrease in live cells at 1 ug/ml for 24 to 48 hrs by flow cytometry; assay type: functional
Procedure, shortened: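 Hs578T seeded at 2.5×10^4 cells/ml, exposed to 1 μg/ml or DMSO for 24 and 48 h. Cells trypsinized and resuspended in HEPES-buffered saline with 15 mM glucose. Stained 15 min at 37°C with 1 μM ethidium homodimer and 0.1 μM calcein-AM. Green (calcein) and red (ethidium homodimer) signals read by flow cytometry. Mean ± SEM, 6 experiments.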

Liver microsome [3] = assay: Effect on mitochondrial transmembrane potential in Wistar Han rat liver mitochondria energized with succinate assessed as mitochondrial transmembrane electropotential at 0.667 ug/mg of protein (reference value: 204.2 +/- 5.6 mV); assay type: functional
Liver microsome [4] = assay: Effect on mitochondrial transmembrane potential in Wistar Han rat liver mitochondria energized with succinate assessed as ADP depolarization at 0.067 ug/mg of protein (reference value: 25.3 +/- 2.1 mV); assay type: functional
Liver microsome [5] = assay: Effect on mitochondrial transmembrane potential in Wistar Han rat liver mitochondria energized with succinate assessed as mitochondrial transmembrane electropotential at 0.333 ug/mg of protein (reference value: 204.2 +/- 5.6 mV); assay type: functional
Liver microsome [6] = assay: Effect on mitochondrial transmembrane potential in Wistar Han rat liver mitochondria energized with succinate assessed as ADP depolarization at 0.333 ug/mg of protein (reference value: 25.3 +/- 2.1 mV); assay type: functional
Liver microsome [7] = assay: Effect on mitochondrial transmembrane potential in Wistar Han rat liver mitochondria energized with succinate assessed as time duration of lag phase at 0.133 ug/mg of protein (reference value: 33.0 +/- 4.6 sec); assay type: functional
Procedure, shortened: (§1)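 Isolated male Wistar rat liver mitochondria (1.5 mg protein) in 125 mM sucrose, 65 mM KCl, 5 mM KH2PO4, 2.5 mM MgCl2, 5 mM HEPES pH 7.4, 30°C, with 3 μM TPP+. Compound added for 1 min, then 10 mM succinate plus 3 μM rotenone. State 3 started with ADP (83.3 nmol/mg protein). ΔΨ read with a TPP+-selective electrode and calculated by the Kamo equation without binding correction.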

Liver microsome [8] = assay: Effect on mitochondrial transmembrane potential in Wistar Han rat liver mitochondria energized with succinate assessed as mitochondrial transmembrane electropotential at 0.06 ug/mg of protein (reference value: 204.2 +/- 5.6 mV); assay type: functional
[9] = Induction of apoptosis in human MCF12A cells assessed as distribution of mitochondrial polarization and morphology at 0.25 ug/ml after 6 hrs by confocal microscopy; assay type: cell-based; details: mcf-12a
Procedure, shortened: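 Cells were seeded on glass coverslips and left to attach for 24 h. They were then exposed to vehicle or 0.25 μg/ml compound for 6 h. For the last 30 min they were loaded with 100 nM TMRM in saline buffer with 15 mM glucose, and the probe was kept present during imaging. Mitochondrial polarization and morphology were imaged by fluorescence microscopy, and the TMRM fluorescence standard deviation was quantified. Four independent preparations, mean ± SEM.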

Liver microsome [10] = assay: Effect on mitochondrial transmembrane potential in Wistar Han rat liver mitochondria energized with succinate assessed as time duration of lag phase at 0.667 ug/mg of protein Rvb = 46.7 +/- 3.9 sec); assay type: functional; procedure, shortened: as §1
Liver microsome [11] = assay: Effect on mitochondrial transmembrane potential in Wistar Han rat liver mitochondria energized with succinate assessed as time duration of lag phase at 1.333 ug/mg of protein Rvb = 46.7 +/- 3.9 sec); assay type: functional; procedure, shortened: as §1
Liver microsome [12] = assay: Reduction in ADP-induced mitochondrial transmembrane electropotential in Wistar Han rat liver mitochondria energized with succinate at >0.3 ug/mg of protein; assay type: functional
Liver microsome [13] = assay: Effect on mitochondrial transmembrane potential in Wistar Han rat liver mitochondria energized with succinate assessed as ADP depolarization at 1.333 ug/mg of protein (reference value: 34.6 +/- 1.9 mV); assay type: functional
Liver microsome [14] = assay: Effect on mitochondrial transmembrane potential in Wistar Han rat liver mitochondria energized with succinate assessed as mitochondrial transmembrane electropotential at 0.06 ug/mg of protein (reference value: 220.6 +/- 2.5 mV); assay type: functional
Liver microsome [15] = assay: Effect on mitochondrial transmembrane potential in Wistar Han rat liver mitochondria energized with succinate assessed as time duration of lag phase at 0.067 ug/mg of protein (reference value: 46.7 +/- 3.9 sec); assay type: functional; procedure, shortened: as §1
Liver microsome [16] = assay: Effect on mitochondrial transmembrane potential in Wistar Han rat liver mitochondria energized with succinate assessed as time duration of lag phase at 0.133 ug/mg of protein Rvb = 46.7 +/- 3.9 sec); assay type: functional; procedure, shortened: as §1
Liver microsome [17] = assay: Effect on mitochondrial transmembrane potential in Wistar Han rat liver mitochondria energized with succinate assessed as mitochondrial transmembrane electropotential at 0.133 ug/mg of protein (reference value: 220.6 +/- 2.5 mV); assay type: functional
Liver microsome [18] = assay: Effect on mitochondrial transmembrane potential in Wistar Han rat liver mitochondria energized with succinate assessed as ADP depolarization at 0.333 ug/mg of protein (reference value: 34.6 +/- 1.9 mV); assay type: functional
Liver microsome [19] = assay: Effect on mitochondrial transmembrane potential in Wistar Han rat liver mitochondria energized with succinate assessed as ADP depolarization at 0.133 ug/mg of protein (reference value: 23.9 +/- 3.3 mV); assay type: functional
Liver microsome [20] = assay: Effect on mitochondrial transmembrane potential in Wistar Han rat liver mitochondria energized with succinate assessed as mitochondrial transmembrane electropotential at 0.133 ug/mg of protein (reference value: 198.0 +/- 5.6 mV); assay type: functional
Liver microsome [21] = assay: Effect on mitochondrial transmembrane potential in Wistar Han rat liver mitochondria energized with succinate assessed as ADP depolarization at 0.333 ug/mg of protein (reference value: 23.9 +/- 3.3 mV); assay type: functional
[22] = system: Liver mitochondria (Rattus norvegicus); assay: Effect on mitochondrial transmembrane potential in Wistar Han rat liver mitochondria energized with succinate assessed as time duration of lag phase at 0.667 ug/mg of protein (reference value: 40.5 +/- 4.5 sec)
[23] = system: Liver mitochondria (Rattus norvegicus); assay: Effect on mitochondrial transmembrane potential in Wistar Han rat liver mitochondria energized with succinate assessed as time duration of lag phase at 1.333 ug/mg of protein (reference value: 40.5 +/- 4.5 sec)

Question: With `C=C(C)[C@@H]1CC[C@]2(COC(=O)C[n+]3ccc(N(C)C)cc3)CC[C@]3(C)[C@H](CC[C@@H]4[C@@]5(C)CC[C@H](OC(=O)C[n+]6ccc(N(C)C)cc6)C(C)(C)[C@@H]5CC[C@]43C)[C@@H]12.[Cl-].[Cl-]` as the molecule, how does the Activity (Liver microsome [1]) read?
Answer: 209 mV

Question: And the Activity (Liver microsome [2])?
Answer: 29.8 mV

Question: With `C=C(C)[C@@H]1CC[C@]2(COC(=O)CC[n+]3ccc(N(C)C)cc3)CC[C@]3(C)[C@H](CC[C@@H]4[C@@]5(C)CC[C@H](OC(=O)CC[n+]6ccc(N(C)C)cc6)C(C)(C)[C@@H]5CC[C@]43C)[C@@H]12.[Cl-].[Cl-]` as the molecule, how does the inhibition (Hs-578T) read?
Answer: Active

Question: And the Activity (Liver microsome [3])?
Answer: 205 mV

Question: What about the Activity (Liver microsome [4]) of the same molecule?
Answer: 24.7 mV

Question: What about the Activity (Liver microsome [5]) of the same molecule?
Answer: 204 mV

Question: What about the Activity (Liver microsome [6]) of the same molecule?
Answer: 27.1 mV

Question: What about the TIME (Liver microsome [7]) of the same molecule?
Answer: 0.00867 h

Question: What about the Activity (Liver microsome [8]) of the same molecule?
Answer: 206 mV

Question: And the Activity [9]?
Answer: Non-toxic

Question: Which results are given for `C=C(C)[C@@H]1CC[C@]2(COC(=O)C[N+](C)(C)C(C)C)CC[C@]3(C)[C@H](CC[C@@H]4[C@@]5(C)CC[C@H](OC(=O)C[N+](C)(C)C(C)C)C(C)(C)[C@@H]5CC[C@]43C)[C@@H]12.[Cl-].[Cl-]`?
Answer: TIME (Liver microsome [10]): 0.0146 h; TIME (Liver microsome [11]): 0.0144 h; inhibition (Liver microsome [12]): Active; Activity (Liver microsome [13]): 19.8 mV; Activity (Liver microsome [14]): 217 mV; TIME (Liver microsome [15]): 0.0139 h; TIME (Liver microsome [16]): 0.0137 h; Activity (Liver microsome [17]): 217 mV; Activity (Liver microsome [18]): 28.8 mV

Question: What does the source list for `C=C(C)[C@@H]1CC[C@]2(COC(=O)C(CC)[n+]3ccc(N(C)C)cc3)CC[C@]3(C)[C@H](CC[C@@H]4[C@@]5(C)CC[C@H](OC(=O)C(CC)[n+]6ccc(N(C)C)cc6)C(C)(C)[C@@H]5CC[C@]43C)[C@@H]12` (some centres undefined)?
Answer: Activity (Liver microsome [19]): 23.2 mV; Activity (Liver microsome [20]): 197 mV; Activity (Liver microsome [21]): 23.2 mV; TIME [22]: 0.0117 h; TIME [23]: 0.0136 h
